Test results reported in ChEMBL document CHEMBL3045743, “Synthesis and herbicidal activity of isoindoline-1,3-dione substituted benzoxazinone derivatives containing a carboxylic ester group” (J Agric Food Chem, 2009).

Assays:
[1] = Phytotoxicity against Triticum aestivum (wheat) assessed as growth inhibition at 37.5 g.a.i/ha pre-emergent application measured after 15 days by greenhouse crop selectivity assay; type: organism-based; details: in vivo, 37.5 g.a.i/ha, read-out: GI
Procedure, shortened: (§1)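 Pre-emergence greenhouse crop selectivity test on pot-grown plants in clay soil (pH 6.5, 1.7% organic matter, 37.5% clay, CEC 12.9 cmol/kg). Stock solutions were diluted with water and applied at 300, 150, 75 or 37.5 g a.i./ha, in triplicate. After 15 days, phytotoxicity was scored visually against untreated controls as % crop growth inhibition, averaged over the triplicates.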

[2] = Phytotoxicity against Glycine max (soybean) assessed as growth inhibition at 300 g.a.i/ha pre-emergent application measured after 15 days by greenhouse crop selectivity assay; type: organism-based; details: in vivo, 300 g.a.i/ha, read-out: GI; procedure, shortened: as §1
[3] = Phytotoxicity against Glycine max (soybean) assessed as growth inhibition at 75 g.a.i/ha pre-emergent application measured after 15 days by greenhouse crop selectivity assay; type: organism-based; details: in vivo, 75 g.a.i/ha, read-out: GI; procedure, shortened: as §1
[4] = Phytotoxicity against Glycine max (soybean) assessed as growth inhibition at 150 g.a.i/ha pre-emergent application measured after 15 days by greenhouse crop selectivity assay; type: organism-based; details: in vivo, 150 g.a.i/ha, read-out: GI; procedure, shortened: as §1
Oryza sativa [5] = assay: Phytotoxicity against Oryza sativa (rice) assessed as growth inhibition at 37.5 g.a.i/ha pre-emergent application measured after 15 days by greenhouse crop selectivity assay; type: organism-based, L.; details: in vivo, other, 360 h; procedure, shortened: as §1
Oryza sativa [6] = assay: Phytotoxicity against Oryza sativa (rice) assessed as growth inhibition at 75 g.a.i/ha pre-emergent application measured after 15 days by greenhouse crop selectivity assay; type: organism-based, L.; details: in vivo, other, 360 h; procedure, shortened: as §1
Triticum aestivum = assay: Phytotoxicity against Triticum aestivum (wheat) assessed as growth inhibition at 150 g.a.i/ha pre-emergent application measured after 15 days by greenhouse crop selectivity assay; type: organism-based; details: in vivo, other, 360 h; procedure, shortened: as §1

Compound: C#CCN1C(=O)COc2cc(F)c(N3C(=O)C4=C(CCCC4)C3=O)cc21 [FLUMIOXAZIN]
- inhibition at 360 h [1]: > 10%
- inhibition at 360 h [2]: > 10%
- inhibition at 360 h [3]: > 10%
- inhibition at 360 h [4]: > 10%

Compound: CCOC(=O)C(CC)N1C(=O)C(C)Oc2cc(F)c(N3C(=O)C4=C(CCCC4)C3=O)cc21 (configuration not stated)
- growth inhibition (GI) (Oryza sativa [5]): Not Active
- growth inhibition (GI) (Oryza sativa [6]): Not Active
- growth inhibition (GI) (Triticum aestivum): Not Active
